Test results from PMC3273977 (International Journal of Nanomedicine, 2012).

Columns and labels:
[1] = Renal accumulation pharmacokinetics after a single intravenous injection; type: in vivo, mice
How it was run: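 After one intravenous dose of sunitinib malate, 1.7 μmol/kg (0.9 mg/kg), to male C57Bl/6J mice, kidneys were collected at set times and frozen at −80°C. Kidneys were homogenised in 4% BSA to 0.1 g tissue/mL. Sunitinib was measured by LC-MS/MS against homogenate standards of 10–500 ng/mL, and renal levels are expressed as % of injected dose.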

[2] = test system: α-SMA, collagen IV, and vimentin; test: Immunostaining of fibrotic markers in kidney sections, UUO model; type: in vivo; details: UUO mice 3 days; daily 50 mg/kg sunitinib malate ip
How it was run: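 Male C57Bl/6J mice, 3-day UUO; n=7 per treatment group, n=6 per control. Dosing: single iv test compound (40 mg/kg conjugate) or equimolar iv sunitinib malate (3.4 μmol/kg), or ip sunitinib malate 50 mg/kg with 2nd/3rd doses at 24 and 48 h. Sections 3 μm, peroxide/azide block pH 5.8; 15-min boil citrate pH 6.0 (collagen IV, vimentin) or Tris/EDTA pH 9.0 (α-SMA); primaries 1 h RT (1:400, 1:400, 1:200).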

PDGFR-β = PDGFR-β (Mus musculus, UniProt P05622); test: Western blot of p-PDGFR-β in renal cortex, UUO model; type: in vivo; details: UUO mice 3 days; three daily ip injections 50 mg/kg sunitinib malate
Chain of PDGFR-β (P05622 32-1098): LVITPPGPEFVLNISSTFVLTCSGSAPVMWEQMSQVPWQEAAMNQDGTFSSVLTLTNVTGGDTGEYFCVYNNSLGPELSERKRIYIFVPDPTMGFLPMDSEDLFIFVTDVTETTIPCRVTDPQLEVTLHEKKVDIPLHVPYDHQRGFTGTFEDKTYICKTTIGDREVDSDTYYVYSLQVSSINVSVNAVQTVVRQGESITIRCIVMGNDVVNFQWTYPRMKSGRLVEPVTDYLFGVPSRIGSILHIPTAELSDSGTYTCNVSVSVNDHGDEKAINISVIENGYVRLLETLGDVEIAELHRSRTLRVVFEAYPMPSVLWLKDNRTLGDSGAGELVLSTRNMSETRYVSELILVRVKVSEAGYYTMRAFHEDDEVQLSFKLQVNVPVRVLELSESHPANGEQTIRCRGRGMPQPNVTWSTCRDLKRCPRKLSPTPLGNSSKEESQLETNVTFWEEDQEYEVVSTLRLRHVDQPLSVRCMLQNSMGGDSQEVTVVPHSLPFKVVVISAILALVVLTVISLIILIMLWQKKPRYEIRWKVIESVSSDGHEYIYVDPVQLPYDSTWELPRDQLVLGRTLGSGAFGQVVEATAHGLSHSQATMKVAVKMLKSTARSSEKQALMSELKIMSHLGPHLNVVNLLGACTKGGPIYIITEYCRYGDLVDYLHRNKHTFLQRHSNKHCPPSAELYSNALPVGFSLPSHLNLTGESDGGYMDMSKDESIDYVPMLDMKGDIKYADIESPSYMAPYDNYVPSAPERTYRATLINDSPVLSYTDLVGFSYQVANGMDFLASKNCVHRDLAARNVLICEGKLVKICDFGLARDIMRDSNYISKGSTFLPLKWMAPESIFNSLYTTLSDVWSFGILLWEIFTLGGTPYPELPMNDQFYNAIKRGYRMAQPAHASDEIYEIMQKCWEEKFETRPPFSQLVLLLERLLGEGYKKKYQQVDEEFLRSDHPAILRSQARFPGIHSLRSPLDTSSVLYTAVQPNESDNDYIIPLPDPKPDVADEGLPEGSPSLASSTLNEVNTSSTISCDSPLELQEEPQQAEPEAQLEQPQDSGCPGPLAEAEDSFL
How it was run: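 Male C57Bl/6J mice sacrificed after 3 days UUO; ip sunitinib malate 50 mg/kg, with 2nd/3rd doses at 24 and 48 h. Cortex homogenized in RIPA with protease/phosphatase inhibitors and EDTA. Blots blocked 1 h at room temperature in 5% milk/TBS-T. Probed overnight at 4°C with rabbit anti-p-PDGFR-β (Tyr740, 1:200) or β-actin (1:1000) in TBS-T/5% BSA.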

[3] = Plasma pharmacokinetics after a single intravenous injection; type: in vivo, mice
How it was run: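 Male C57Bl/6J mice (n = 15) received one intravenous dose of sunitinib malate, 1.7 μmol/kg (0.9 mg/kg), equimolar to a 20 mg/kg lysozyme conjugate. Blood was taken by cheek puncture at 1 min and at sacrifice time points, then centrifuged. Plasma sunitinib was measured by LC-MS/MS against standards of 10 ng/mL–1 μg/mL. Values are % of dose, assuming plasma volume 0.05 mL/g. Parameters come from two-compartment curve fitting.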

ABCG2 = details: cited from earlier work
P-glycoprotein (P-gp) = details: cited from earlier work
[4] = test system: UUO-induced tubulointerstitial fibrosis; test: Overall antifibrotic effect in UUO-induced tubulointerstitial fibrosis; type: in vivo; details: UUO mice, daily 50 mg/kg sunitinib malate
How it was run: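 Male C57Bl/6J mice weighing 13–25 g had unilateral ureteral obstruction and were killed after 3 days. Sunitinib malate was given as three daily intraperitoneal injections of 50 mg/kg (94 μmol/kg), n = 7. Controls were normal mice and untreated UUO mice, n = 6 each. Kidneys were scored for collagen IV, vimentin and α-SMA immunostaining and p-PDGFR-β (Tyr740) Western blot. Data are mean ± SEM.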

[5] = test system: tyrosine kinases in HK-2 cells; test: Inhibition of tyrosine kinase phosphorylation after uptake in HK-2 cells; type: cell-based, human; details: 10 μM, 24 hours incubation of HK-2 cells, lysis, ATP stimulation, Western blot
How it was run: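 HK-2 cells were seeded at 1.5 × 10^4 per well, serum-starved overnight, then given 10 μM test compound or 0.1% (v/v) DMSO control for 24 h. Cells were PBS-washed and lysed with protease and phosphatase inhibitors, and protein was measured by BCA. Lysate was mixed with an equal volume of 10 μM ATP in Abl buffer (pH 7.5) and held 60 min at 37°C. 10 μg protein went to SDS-PAGE, anti-phosphotyrosine (PY20) blot and densitometry.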

[6] = test system: collagen 1A2, PAI-1, fibronectin, and MCP-1; test: Renal mRNA expression of profibrotic genes; type: in vivo; details: UUO mice 3 days; three daily ip injections 50 mg/kg sunitinib malate
How it was run: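 Male C57Bl/6J mice, 3-day UUO; groups n=6–7; single iv test compound or sunitinib malate, or ip sunitinib malate 50 mg/kg with later doses at 24 and 48 h. TaqMan qRT-PCR on whole kidney and cortex. mRNA normalized to TBP and expressed relative to non-obstructed control mice (set at 1). Mean ± SEM; one-way ANOVA, P < 0.05.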

HK-2 cells = test: In vitro cytotoxicity, sulforhodamine B assay; type: cell-based; details: Homo sapiens, HK-2, 24 h, read-out: IC50 cell viability
[7] = mice, single iv, equimolar 1.7 μmol/kg, kidneys
[8] = mice, single iv, equimolar 1.7 μmol/kg, kidneys, listed as sunitinib

CCN(CC)CCNC(=O)c1c(C)[nH]c(/C=C2\C(=O)Nc3ccc(F)cc32)c1C [Sunitinib, sunitinib]
half-life ([1]; C57BI/6 J, mouse, kidneys, iv, 0.9 mg/kg): 66 min | time to almost complete elimination from the kidneys ([1]; mice, after administration): ≤ 12 h | time to maximum renal levels ([1]; mice, single iv, equimolar 1.7 μmol/kg): ≤ 30 min | AUC0–∞ [1, 7]: 9.4% dose*hours | Cmax (% of the dose) [1, 7]: 4.9% | AUC0–∞ [1, 8]: 9.4 % dose*hours | Cmax (% of the dose) [1, 8]: 4.9% | renal deposition of α-SMA, collagen IV, and vimentin [2]: decreased the deposition of vimentin in the kidneys, although these differences were not significant | p-PDGFR-β levels in the renal cortex (PDGFR-β): decreased p-PDGFR-β levels in the renal cortex | half-life ([3]; C57Bl/6J, mouse, plasma, iv, 0.9 mg/kg): 25 min | Peripheral distribution volume (V2) ([3]; mice, single iv, equimolar 1.7 μmol/kg, plasma): 87 mL | initial distribution volume (V1) relative to 17864-ULS-lysozyme ([3]; mice, single iv, equimolar dose): over 15 fold | substrate of efflux transporter ABCG2 (ABCG2): substrate | substrate of efflux transporter P-gp (P-glycoprotein (P-gp)): substrate | antifibrotic effect ([4]; listed as sunitinib): reduction of some of the studied markers | antifibrotic effect ([4]; listed as sunitinib malate): antifibrotic responses | inhibitory effect on phosphorylation of tyrosine kinases [5]: strongly inhibited multiple kinases | renal mRNA expression of collagen 1A2, PAI-1, fibronectin, MCP-1 [6]: significantly lower renal mRNA levels of collagen 1A2 and fibronectin | IC50 (HK-2 cells): 12 µM
